Results on 27 molecules are retold here after article PMC10546487 (Journal of medicinal chemistry, 2022).

The target of assay [1] is DOR (Mus musculus, UniProt P32300). The assay is described as follows: Radioligand competition binding assay, DOR. In general terms: Loss of bound radioactivity is the signal in a displacement assay; it reports binding, not function.
Assay [2] deals with MOR (Mus musculus, UniProt P42866). Put plainly: Radioligand competition binding assay, MOR. The following applies: for Selectivity δ/μ: ratio of Ki values DOR/MOR; for Selectivity κ/μ: ratio of Ki values KOR/MOR.
Chain of MOR (P42866 whole entry): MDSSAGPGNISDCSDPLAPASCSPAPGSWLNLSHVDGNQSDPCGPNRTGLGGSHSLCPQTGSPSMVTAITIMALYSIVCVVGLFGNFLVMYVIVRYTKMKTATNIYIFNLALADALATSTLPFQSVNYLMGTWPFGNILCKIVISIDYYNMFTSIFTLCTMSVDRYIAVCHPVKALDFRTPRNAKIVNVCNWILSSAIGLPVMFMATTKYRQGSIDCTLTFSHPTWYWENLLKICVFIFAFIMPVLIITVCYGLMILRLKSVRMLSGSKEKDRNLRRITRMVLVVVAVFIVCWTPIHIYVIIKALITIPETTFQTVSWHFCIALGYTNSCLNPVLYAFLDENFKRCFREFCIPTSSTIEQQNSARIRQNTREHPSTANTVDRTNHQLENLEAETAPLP
In assay [3] the test system is mice. The assay is described as follows: Warm-water tail immersion assay. The assay is classed as in vivo, mouse. The essentials:
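Male Swiss-Webster mice (23–35 g, 7–8 weeks), n = 5 per group. Single test-compound dose of 10 mg/kg given subcutaneously at time 0. Tail-flick latency measured in water at 56 ± 0.1 °C. Saline served as negative control and morphine as positive control. Response expressed as % maximum possible effect, reported as mean ± SD.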

Chain of DOR (P32300 whole entry): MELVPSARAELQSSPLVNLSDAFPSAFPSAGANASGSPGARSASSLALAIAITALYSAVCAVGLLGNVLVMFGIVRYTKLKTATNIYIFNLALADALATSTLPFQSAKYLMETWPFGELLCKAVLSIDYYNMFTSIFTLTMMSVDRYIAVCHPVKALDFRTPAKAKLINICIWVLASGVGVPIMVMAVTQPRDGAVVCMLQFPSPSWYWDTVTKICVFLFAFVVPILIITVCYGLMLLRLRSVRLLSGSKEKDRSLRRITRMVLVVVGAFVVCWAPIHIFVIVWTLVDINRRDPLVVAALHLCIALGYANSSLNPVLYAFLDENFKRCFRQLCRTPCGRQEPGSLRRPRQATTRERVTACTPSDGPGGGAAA

One may read the Ki as the equilibrium dissociation constant of an inhibitor or competing ligand from its target. Lower therefore signals a stronger hold on the target. Molecule `O=C(N[C@@H]1CC[C@@]2(O)[C@H]3Cc4ccc(O)c5c4[C@@]2(CCN3CC2CC2)[C@H]1O5)c1cccc2c(C3CCCCC3)c[nH]c12` [Compound 16, 17-Cyclopropylmethyl-3,14β-dihydroxy-4,5α-epoxy-6β-(3-cyclo-hexyl-indole-7-carboxamido)morphinan] gave a Ki in assay [1] of 64 ± 1.99 nM.

In the case of `O=C(N[C@H]1CC[C@@]2(O)[C@H]3Cc4ccc(O)c5c4[C@@]2(CCN3CC2CC2)[C@H]1O5)c1cccc2c(C3CCCC3)c[nH]c12` [Compound 32, 17-Cyclopropylmethyl-3,14β-dihydroxy-4,5α-epoxy-6α-(3-cyclo-pentyl-indole-7-carboxamido)morphinan], affinity in assay [1] was put at a Ki of 28.2 ± 5.4 nM.

Take `O=C(N[C@H]1CC[C@@]2(O)[C@H]3Cc4ccc(O)c5c4[C@@]2(CCN3CC2CC2)[C@H]1O5)c1cccc2c(-c3ccccc3)c[nH]c12` [Compound 34, 17-Cyclopropylmethyl-3,14β-dihydroxy-4,5α-epoxy-6α-(3-phenyl-indole-7-carboxamido)morphinan]: in assay [1], the Ki is 15 ± 2.71 nM. This Ki lies about 1.9-fold lower than the previous one.

`O=C(N[C@H]1CC[C@@]2(O)[C@H]3Cc4ccc(O)c5c4[C@@]2(CCN3CC2CC2)[C@H]1O5)c1cccc2c(C3CCCCC3)c[nH]c12` [Compound 33, 17-Cyclopropylmethyl-3,14β-dihydroxy-4,5α-epoxy-6α-(3-cyclo-hexyl-indole-7-carboxamido)morphinan]: in assay [1], the inhibition constant (Ki) stood at 18.6 ± 7.24 nM.

Turning to `O=C(N[C@H]1CC[C@@]2(O)[C@H]3Cc4ccc(O)c5c4[C@@]2(CCN3CC2CC2)[C@H]1O5)c1cccc2cc(-c3ccccc3)[nH]c12` [Compound 22, 17-Cyclopropylmethyl-3,14β-dihydroxy-4,5α-epoxy-6α-(2-phenyl-indole-7-carboxamido)morphinan], the “Selectivity δ/μ” value in assay [2] turned out to be 2.2. The affinity in assay [1] corresponds to a Ki of 5.36 ± 1 nM.

As for `N#Cc1cc2cccc(C(=O)N[C@H]3CC[C@@]4(O)[C@H]5Cc6ccc(O)c7c6[C@@]4(CCN5CC4CC4)[C@H]3O7)c2[nH]1` [Compound 20, 17-Cyclopropylmethyl-3,14β-dihydroxy-4,5α-epoxy-6α-(2-cyano-indole-7-carboxamido)morphinan], the “Selectivity δ/μ” value in assay [2] is recorded as 12.2. Moreover, in assay [1], the Ki was 10.7 ± 0.93 nM.

With `N#Cc1c[nH]c2c(C(=O)N[C@H]3CC[C@@]4(O)[C@H]5Cc6ccc(O)c7c6[C@@]4(CCN5CC4CC4)[C@H]3O7)cccc12` [Compound 25, 17-Cyclopropylmethyl-3,14β-dihydroxy-4,5α-epoxy-6α-(3-cyano-indole-7-carboxamido)morphinan], the “Selectivity κ/μ” value in assay [2] is 6.3. This molecule showed a Ki in assay [1] of 12.2 ± 2.2 nM.

Take `O=C(N[C@@H]1CC[C@@]2(O)[C@H]3Cc4ccc(O)c5c4[C@@]2(CCN3CC2CC2)[C@H]1O5)c1cccc2cc(-c3ccccc3)[nH]c12` [Compound 5, 17-Cyclopropylmethyl-3,14β-dihydroxy-4,5α-epoxy-6β-(2-phenyl-indole-7-carboxamido)morphinan]: the Ki in assay [1] was 23.8 ± 3.96 nM.

`O=C(N[C@@H]1CC[C@@]2(O)[C@H]3Cc4ccc(O)c5c4[C@@]2(CCN3CC2CC2)[C@H]1O5)c1cccc2cc(Cl)[nH]c12` [Compound 2, 17-Cyclopropylmethyl-3,14β-dihydroxy-4,5α-epoxy-6β-(2-chloro-indole-7-carboxamido)morphinan] registered an inhibitory constant (Ki) in assay [1] of 2.42 ± 0.44 nM.

For the molecule `CC(C)c1c[nH]c2c(C(=O)N[C@H]3CC[C@@]4(O)[C@H]5Cc6ccc(O)c7c6[C@@]4(CCN5CC4CC4)[C@H]3O7)cccc12` [Compound 31, 17-Cyclopropylmethyl-3,14β-dihydroxy-4,5α-epoxy-6α-(3-iso-propyl-indole-7-carboxamido)morphinan], in assay [1], the Ki was found to be 25.9 ± 5.69 nM.

As for `Cl.O=Cc1c[nH]c2c(C(=O)N[C@@H]3CC[C@@]4(O)[C@H]5Cc6ccc(O)c7c6[C@@]4(CCN5CC4CC4)[C@H]3O7)cccc12` [Compound 10, 17-Cyclopropylmethyl-3,14β-dihydroxy-4,5α-epoxy-6β-(3-formyl-indole-7-carboxamido)morphinan], the “Selectivity δ/μ” value in assay [2] was determined as 35.1.

`CC(=O)Nc1c[nH]c2c(C(=O)N[C@@H]3CC[C@@]4(O)[C@H]5Cc6ccc(O)c7c6[C@@]4(CCN5CC4CC4)[C@H]3O7)cccc12` [Compound 12, 17-Cyclopropylmethyl-3,14β-dihydroxy-4,5α-epoxy-6β-(3-acet-amido-indole-7-carboxamido)morphinan]: the inhibitory constant (Ki) in assay [1] came out at 31 ± 4.96 nM.

`N#Cc1cc2cccc(C(=O)N[C@@H]3CC[C@@]4(O)[C@H]5Cc6ccc(O)c7c6[C@@]4(CCN5CC4CC4)[C@H]3O7)c2[nH]1` [Compound 3, 17-Cyclopropylmethyl-3,14β-dihydroxy-4,5α-epoxy-6β-(2-cyano-indole-7-carboxamido)morphinan] displayed a Ki in assay [1] of 12 ± 0.62 nM.

`O=C(N[C@@H]1CC[C@@]2(O)[C@H]3Cc4ccc(O)c5c4[C@@]2(CCN3CC2CC2)[C@H]1O5)c1cccc2c(-c3ccccc3)c[nH]c12` [Compound 17, 17-Cyclopropylmethyl-3,14β-dihydroxy-4,5α-epoxy-6β-(3-phenyl-indole-7-carboxamido)morphinan] had an inhibition constant (Ki) in assay [1] of 49.3 ± 10.1 nM.

Turning to `N#Cc1c[nH]c2c(C(=O)N[C@@H]3CC[C@@]4(O)[C@H]5Cc6ccc(O)c7c6[C@@]4(CCN5CC4CC4)[C@H]3O7)cccc12` [Compound 8, 17-Cyclopropylmethyl-3,14β-dihydroxy-4,5α-epoxy-6β-(3-cyano-indole-7-carboxamido)morphinan], in assay [1], the affinity, expressed as Ki, was 25.4 ± 3.39 nM.

The molecule `O=C(N[C@@H]1CC[C@@]2(O)[C@H]3Cc4ccc(O)c5c4[C@@]2(CCN3CC2CC2)[C@H]1O5)c1cccc2c(Br)c[nH]c12` [Compound 6, 17-Cyclopropylmethyl-3,14β-dihydroxy-4,5α-epoxy-6β-(3-bromo-indole-7-carboxamido)morphinan] came in with an inhibition constant Ki in assay [1] of 11.6 ± 2.68 nM.

For `O=C(N[C@H]1CC[C@@]2(O)[C@H]3Cc4ccc(O)c5c4[C@@]2(CCN3CC2CC2)[C@H]1O5)c1cccc2c([N+](=O)[O-])c[nH]c12` [Compound 26, 17-Cyclopropylmethyl-3,14β-dihydroxy-4,5α-epoxy-6α-(3-nitro-indole-7-carboxamido)morphinan], in assay [2], the “Selectivity δ/μ” value was found to be 20.3 and the “Selectivity κ/μ” value was found to be 9.2. In assay [1], this molecule returned an inhibition constant Ki of 21.6 ± 2.57 nM.

For `O=C(N[C@@H]1CC[C@@]2(O)[C@H]3Cc4ccc(O)c5c4[C@@]2(CCN3CC2CC2)[C@H]1O5)c1cccc2cc(Br)[nH]c12` [Compound 1, 17-Cyclopropylmethyl-3,14β-dihydroxy-4,5α-epoxy-6β-(2-bromo-indole-7-carboxamido)morphinan], affinity in assay [1] was put at a Ki of 3.04 ± 0.27 nM.

`CC(C)c1c[nH]c2c(C(=O)N[C@@H]3CC[C@@]4(O)[C@H]5Cc6ccc(O)c7c6[C@@]4(CCN5CC4CC4)[C@H]3O7)cccc12` [Compound 14, 17-Cyclopropylmethyl-3,14β-dihydroxy-4,5α-epoxy-6β-(3-iso-propyl-indole-7-carboxamido)morphinan]: affinity in assay [1] was put at a Ki of 19.8 ± 2.72 nM.

In assay [1], `O=C(N[C@@H]1CC[C@@]2(O)[C@H]3Cc4ccc(O)c5c4[C@@]2(CCN3CC2CC2)[C@H]1O5)c1cccc2c([N+](=O)[O-])c[nH]c12` [Compound 9, 17-Cyclopropylmethyl-3,14β-dihydroxy-4,5α-epoxy-6β-(3-nitro-indole-7-carboxamido)morphinan] came in with a Ki of 25.6 ± 8.06 nM. Also, the “Antinociception effect (% MPE)” value in assay [3] (10 mg/kg s.c., 56 °C) is on record as “noticeable antinociception”.

Take `O=C(N[C@H]1CC[C@@]2(O)[C@H]3Cc4ccc(O)c5c4[C@@]2(CCN3CC2CC2)[C@H]1O5)c1cccc2c(Cl)c[nH]c12` [Compound 24, 17-Cyclopropylmethyl-3,14β-dihydroxy-4,5α-epoxy-6α-(3-chloro-indole-7-carboxamido)morphinan]: the affinity in assay [1] corresponds to a Ki of 37.1 ± 9.46 nM.

`Cc1cc2cccc(C(=O)N[C@@H]3CC[C@@]4(O)[C@H]5Cc6ccc(O)c7c6[C@@]4(CCN5CC4CC4)[C@H]3O7)c2[nH]1` [Compound 4, 17-Cyclopropylmethyl-3,14β-dihydroxy-4,5α-epoxy-6β-(2-methyl-indole-7-carboxamido)morphinan]: in assay [1], the inhibitory constant (Ki) came out at 15.9 ± 0.38 nM.

In the case of `O=C(N[C@H]1CC[C@@]2(O)[C@H]3Cc4ccc(O)c5c4[C@@]2(CCN3CC2CC2)[C@H]1O5)c1cccc2c(Br)c[nH]c12` [Compound 23, 17-Cyclopropylmethyl-3,14β-dihydroxy-4,5α-epoxy-6α-(3-bromo-indole-7-carboxamido)morphinan], the affinity in assay [1] corresponds to a Ki of 19.2 ± 3.99 nM.

On to `CC(=O)Nc1c[nH]c2c(C(=O)N[C@H]3CC[C@@]4(O)[C@H]5Cc6ccc(O)c7c6[C@@]4(CCN5CC4CC4)[C@H]3O7)cccc12` [Compound 29, 17-Cyclopropylmethyl-3,14β-dihydroxy-4,5α-epoxy-6α-(3-acet-amido-indole-7-carboxamido)morphinan], for which, in assay [1], the Ki stood at 5.19 ± 0.35 nM.

In assay [1], `O=Cc1c[nH]c2c(C(=O)N[C@H]3CC[C@@]4(O)[C@H]5Cc6ccc(O)c7c6[C@@]4(CCN5CC4CC4)[C@H]3O7)cccc12` [Compound 27, 17-Cyclopropylmethyl-3,14β-dihydroxy-4,5α-epoxy-6α-(3-formyl-indole-7-carboxamido)morphinan] registered a Ki of 11.9 ± 1.91 nM.

For the molecule `Cc1c[nH]c2c(C(=O)N[C@H]3CC[C@@]4(O)[C@H]5Cc6ccc(O)c7c6[C@@]4(CCN5CC4CC4)[C@H]3O7)cccc12` [Compound 30, 17-Cyclopropylmethyl-3,14β-dihydroxy-4,5α-epoxy-6α-(3-methyl-indole-7-carboxamido)morphinan], the affinity in assay [1] corresponds to a Ki of 13.8 ± 4.02 nM. The “Blockage of the morphine-mediated antinociception” value in assay [3] (10 mg/kg s.c. in the presence of morphine (10 mg/kg)) was “different degrees of inhibition of morphine’s antinociceptive effect”.

Take `O=C(N[C@H]1CC[C@@]2(O)[C@H]3Cc4ccc(O)c5c4[C@@]2(CCN3CC2CC2)[C@H]1O5)c1cccc2cc(Cl)[nH]c12` [Compound 19, 17-Cyclopropylmethyl-3,14β-dihydroxy-4,5α-epoxy-6α-(2-chloro-indole-7-carboxamido)morphinan]: the affinity in assay [1] corresponds to a Ki of 1.82 ± 0.06 nM.
